From PMC6319256 (Bioorganic & medicinal chemistry letters, 2018)
Entries after “also recorded” stand apart in the source; their conditions may differ.

Key:
[1] = biological target: T1, cathepsin L (Homo sapiens, UniProt P07711); details: cited from earlier work; for kinact: cathepsin L, range stated for both compounds and both enzymes
[2] = biological target: T2, Cathepsin B (Homo sapiens, UniProt P07858); details: cited from earlier work; for kinact: cathepsin B, range stated for both compounds and both enzymes
[3] = biological target: T1, cathepsin L; assay: Cathepsin L inhibition kinetics; assay type: biochemical
[4] = biological target: T1, cathepsin L; assay: Irreversibility study; assay type: biochemical; details: 50 μM compound preincubated with Cathepsin L (10 nM), gel filtration
Outline: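 Test compound at 50 μM was preincubated with cathepsin L at 10 nM, then passed through a desalting spin column. Flow-through aliquots were assayed for recovery of enzyme activity at several time points.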

[5] = biological target: T2, Cathepsin B; assay: Cathepsin B inhibition with and without preincubation; assay type: biochemical; details: with and without preincubation of the inhibitor
[6] = biological target: T3, Calpain I (Homo sapiens, UniProt P07384); assay: Calpain I inhibition with and without preincubation; assay type: biochemical; details: with and without preincubation of the inhibitor
T3 sequence (P07384 1-714): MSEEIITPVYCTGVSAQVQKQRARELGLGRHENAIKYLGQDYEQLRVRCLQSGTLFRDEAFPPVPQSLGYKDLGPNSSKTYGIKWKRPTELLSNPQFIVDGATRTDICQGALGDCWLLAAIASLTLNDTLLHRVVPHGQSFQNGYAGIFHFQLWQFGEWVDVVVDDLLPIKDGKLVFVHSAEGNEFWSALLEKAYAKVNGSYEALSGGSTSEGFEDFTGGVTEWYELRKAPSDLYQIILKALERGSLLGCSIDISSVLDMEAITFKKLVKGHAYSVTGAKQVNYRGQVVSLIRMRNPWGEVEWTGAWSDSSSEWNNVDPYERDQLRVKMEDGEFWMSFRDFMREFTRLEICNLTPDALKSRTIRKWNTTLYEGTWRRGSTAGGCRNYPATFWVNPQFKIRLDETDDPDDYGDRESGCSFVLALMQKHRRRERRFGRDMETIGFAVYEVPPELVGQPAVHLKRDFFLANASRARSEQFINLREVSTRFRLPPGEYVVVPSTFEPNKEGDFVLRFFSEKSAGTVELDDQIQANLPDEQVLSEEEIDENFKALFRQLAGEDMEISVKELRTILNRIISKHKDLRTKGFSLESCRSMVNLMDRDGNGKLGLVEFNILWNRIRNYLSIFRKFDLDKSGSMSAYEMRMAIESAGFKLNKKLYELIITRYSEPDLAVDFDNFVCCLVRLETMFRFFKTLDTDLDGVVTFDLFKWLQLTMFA
T3 sequence (P04632 1-268 partner): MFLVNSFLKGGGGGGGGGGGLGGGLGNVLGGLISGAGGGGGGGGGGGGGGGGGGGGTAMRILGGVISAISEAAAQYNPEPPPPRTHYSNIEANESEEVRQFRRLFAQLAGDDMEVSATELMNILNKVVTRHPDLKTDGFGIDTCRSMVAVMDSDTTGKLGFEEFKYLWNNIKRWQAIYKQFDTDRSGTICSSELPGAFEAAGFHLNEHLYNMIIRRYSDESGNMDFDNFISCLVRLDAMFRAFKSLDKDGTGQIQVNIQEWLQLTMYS

[7] = biological target: T4, USP8 (Homo sapiens, UniProt P40818); assay: USP8 inhibition with and without preincubation; assay type: biochemical; details: with and without preincubation of the inhibitor
T4 sequence (P40818 1-1118): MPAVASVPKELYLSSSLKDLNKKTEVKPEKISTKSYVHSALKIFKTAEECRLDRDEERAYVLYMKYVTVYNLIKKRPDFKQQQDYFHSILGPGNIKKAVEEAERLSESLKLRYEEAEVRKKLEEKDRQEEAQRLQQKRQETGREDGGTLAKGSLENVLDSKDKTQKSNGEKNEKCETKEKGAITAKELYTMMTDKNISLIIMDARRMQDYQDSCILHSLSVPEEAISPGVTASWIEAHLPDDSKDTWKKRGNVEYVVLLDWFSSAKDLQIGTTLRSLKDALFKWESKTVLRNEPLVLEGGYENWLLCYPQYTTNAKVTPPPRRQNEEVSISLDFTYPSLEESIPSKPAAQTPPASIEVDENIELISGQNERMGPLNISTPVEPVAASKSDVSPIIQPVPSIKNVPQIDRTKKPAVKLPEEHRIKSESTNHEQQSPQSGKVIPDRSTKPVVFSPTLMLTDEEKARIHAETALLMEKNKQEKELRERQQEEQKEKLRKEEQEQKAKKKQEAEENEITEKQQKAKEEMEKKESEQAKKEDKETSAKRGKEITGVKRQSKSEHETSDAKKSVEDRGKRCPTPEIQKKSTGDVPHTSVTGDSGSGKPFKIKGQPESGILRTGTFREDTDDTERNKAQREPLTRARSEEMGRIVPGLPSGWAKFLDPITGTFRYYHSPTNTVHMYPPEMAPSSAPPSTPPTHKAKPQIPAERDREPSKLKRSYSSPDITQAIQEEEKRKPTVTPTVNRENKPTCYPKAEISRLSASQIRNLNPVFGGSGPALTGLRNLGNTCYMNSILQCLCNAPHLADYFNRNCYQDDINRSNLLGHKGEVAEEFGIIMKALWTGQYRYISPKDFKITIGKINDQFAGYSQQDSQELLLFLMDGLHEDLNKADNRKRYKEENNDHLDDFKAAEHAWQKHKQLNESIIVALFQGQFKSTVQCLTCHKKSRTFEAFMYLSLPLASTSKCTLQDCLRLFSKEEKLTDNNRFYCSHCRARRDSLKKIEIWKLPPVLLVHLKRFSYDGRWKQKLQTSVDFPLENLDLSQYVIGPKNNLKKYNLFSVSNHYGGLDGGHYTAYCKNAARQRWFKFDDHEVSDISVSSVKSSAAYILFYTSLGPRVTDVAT

[8] = system: K-Ras^G12C; details: cited from earlier work

T1 sequence (P07711 114-333): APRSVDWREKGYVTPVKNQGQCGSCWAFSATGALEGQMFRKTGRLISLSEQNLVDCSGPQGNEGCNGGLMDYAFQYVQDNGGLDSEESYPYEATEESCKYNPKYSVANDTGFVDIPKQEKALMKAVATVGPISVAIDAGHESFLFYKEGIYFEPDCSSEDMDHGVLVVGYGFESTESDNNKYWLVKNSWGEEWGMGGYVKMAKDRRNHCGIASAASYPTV

## O=C(N[C@H](/C=C/S(=O)(=O)c1ccccc1)CCc1ccccc1)[C@H](Cc1cc(I)c(O)c(I)c1)NC(=O)N1CCOCC1 [compound 8]
[1]
  kinact: 0.17 to 0.36 s⁻¹
  selectivity cathepsin L vs B as judged by Ki values: reversed selectivity
[2]
  kinact: 0.17 to 0.36 s⁻¹
[2]; relative to compound 7
  potency for cathepsin B (kinact/Ki values): increased potency

## CS(=O)(=O)/C=C/CNC(=O)COc1ccc(Br)cc1Br [compound 13]
[3]; varying concentrations of compound
  mode of inhibition (shift of substrate Km): substrate competitive inhibitor
[4]
  reversibility of inhibition: irreversibly
[5]
  inhibition of Cathepsin B: did not inhibit; also recorded: does not inhibit
[6]
  inhibition of Calpain I: did not inhibit; also recorded: does not inhibit
[7]
  inhibition of USP8: did not inhibit; also recorded: does not inhibit

## O=C(N[C@H](/C=C/S(=O)(=O)c1ccccc1)CCc1ccccc1)[C@H](Cc1ccccc1)NC(=O)N1CCOCC1 [compound 7]
[1]
  kinact: 0.17 to 0.36 s⁻¹
  selectivity cathepsin L vs B as judged by Ki values: more selective at inhibiting cathepsin L
[2]
  kinact: 0.17 to 0.36 s⁻¹

## C=CC(=O)N1CCN(c2ncnc3c(F)c(-c4c(O)cccc4F)c(Cl)cc23)CC1 [ARS-1620]
[8]
  activity in vivo: active in vivo

## C[C@@H](Oc1ccc(Br)cc1Br)C(=O)NC/C=C/S(C)(=O)=O [compound 11]
[3]
  inhibition of cathepsin L: time and dose dependent inhibition
